CAL PDZ FP-1 = blocks peptide binding to human CAL PDZ domain. Q9HD26. purified CAL PDZ, TMR-peptide fluorescence polarization, 1 h. inhibition, % at 20 µM. hit rate 0.02% among 330,000. AID 504414;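 active = highest replicate inhibition of at least 40%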;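 note: plate controls were DMSO neutral control wells for no effect and unlabeled competitor peptide control wells for full effect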
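Control set: unlabelled peptide and DMSO controls / Material: purified CerCALP PDZ construct / Timing: 1 h incubation at room temperature before polarization reading / Doses: 20 µM, one dose / Detection: fluorescence polarization (mP)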
SR-BI DiI inh = blocks mouse SR-BI lipid uptake from DiI-HDL; Q61009; ldlA[mSR-BI] CHO cells, DiI-HDL uptake fluorescence, 3 h; inhibition, % at 12.5 µM; hit rate 0.96% among 320,000; AID 488896;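 active = mean replicate inhibition of at least 70% and a set share of replicates each scoring 70 or more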;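 note: 0% = median of neutral control wells and 100% = median of positive control wells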
Target sequence (Q61009 whole entry, looked up): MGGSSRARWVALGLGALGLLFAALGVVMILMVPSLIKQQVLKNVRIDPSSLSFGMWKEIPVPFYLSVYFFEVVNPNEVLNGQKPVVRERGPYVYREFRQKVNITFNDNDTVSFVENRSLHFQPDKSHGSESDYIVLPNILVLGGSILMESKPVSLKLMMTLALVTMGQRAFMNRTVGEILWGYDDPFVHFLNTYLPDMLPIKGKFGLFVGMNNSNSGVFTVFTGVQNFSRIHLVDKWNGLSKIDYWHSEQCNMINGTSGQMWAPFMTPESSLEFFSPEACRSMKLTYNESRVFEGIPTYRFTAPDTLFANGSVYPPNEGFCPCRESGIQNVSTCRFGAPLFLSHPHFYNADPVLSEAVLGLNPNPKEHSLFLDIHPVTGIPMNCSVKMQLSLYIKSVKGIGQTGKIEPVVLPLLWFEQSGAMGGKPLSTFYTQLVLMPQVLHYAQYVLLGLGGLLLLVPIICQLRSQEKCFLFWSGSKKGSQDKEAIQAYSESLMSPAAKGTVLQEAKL
CAL PDZ FP-2 = blocks peptide binding to the human CAL PDZ domain; Q9HD26; purified CAL PDZ, TMR-peptide fluorescence polarization, 1 h; inhibition, % at 24.9 µM; hit rate 0.92% among 300,000;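 active = mean inhibition of at least 30% with at least half of replicates also reaching 30%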;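 note: 0% = DMSO neutral control and 100% = excess unlabeled competitor peptide PRC23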
SR-BI uptake up = activators of SR-BI mediated HDL lipid uptake; CHO ldlA[mSR-BI] cells, DiI-HDL uptake fluorescence, 3 h; 100 = double the neutral-control signal; activation, % at 12.5 µM; hit rate 0.096% among 320,000;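 active = mean replicate activation of at least 60% and every replicate at or above 60%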;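 note: 0% = median plate neutral-control signal and 100% = twice that signal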
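System: LDL receptor-deficient CHO ldlA cells overexpressing murine SR-BI | Timing: 3 h uptake period with compound, 37 °C | Medium: HEPES-buffered (25 mM, pH 7.4) F12 plus 0.5% BSA | Dosing: Single-point compound dose | Signal: Bottom-read fluorescence, 550/595 nm | Read-out: Retained DiI signal reflecting DiI-HDL uptake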
miR122 inh = miR-122 inhibition in Huh7 cells | Huh7 miR-122 Renilla luciferase sensor, 48 h; neutral wells = 0, positive control = 100 | activation (reporter increase), % at 12.5 µM | hit rate 0.3% among 340,000;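 active = mean replicate activation score at least 90 and every replicate individually at or above 90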;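 note: higher luciferase means less miR-122 activity so hits act as miR-122 inhibitors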
ARNT TACC3 PPI = disrupts binding between human ARNT and TACC3 | hit rate 0.66% among 390,000 | Q9Y6A5 | inhibition, % at 9.99 µM | AlphaScreen His-ARNT PAS-B/GST-TACC3 binding, luminescence; TACC3 fragment carries E629A point mutation;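 active = mean inhibition of replicates at least 50% and at least half of replicates each reaching 50%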;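 note: 0% = complete ARNT plus TACC3 wells and 100% = ARNT alone without TACC3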
* = called active by the depositor; u = inconclusive; x = not tested or not shown; [ ] = another dose, or the depositor's remark. An excerpt weighted towards active compounds, which were near 2.1% of everything screened.

SMILES | CAL PDZ FP-1 | SR-BI DiI inh | CAL PDZ FP-2 | SR-BI uptake up | miR122 inh | ARNT TACC3 PPI
Cc1ccc(C)c(S(=O)(=O)Nc2cc3c4c(c2)CC(=O)N4CCC3)c1 | -3 | 27 | -2 | -27 | 163* | 7
Cc1ccc(-c2cc(C(=O)N/N=C/c3c[nH]c4ccccc34)[nH]n2)cc1 | 0 | 89* | 0 | -89 | x | -1
COc1ccccc1CCNC(=O)c1cccc(NC(=O)CC2SC(N3CCCCC3)=NC2=O)c1 (stereo not drawn) | -1 | 80* | -1 | -80 | x | -8
Cc1c(N(C)S(=O)(=O)c2ccc(Cl)c(C(=O)NCC(C)(C)N3CCOCC3)c2)c(=O)n(-c2ccccc2)n1C | -1 | -9 | 35* | 9 | -2 | -2
CC=Cc1ccc2n(c1=O)C[C@@H]1[C@@H](CO)[C@H](C(=O)NCC3CC3)[C@H]2N1S(=O)(=O)c1cn(C)cn1 (mixture of isomers) | x | x | x | x | -1[16.7 µM] | -9
O=C(C[C@H]1C[C@@H]2c3cc(NC(=O)Nc4ccc(F)cc4)ccc3O[C@@H]2[C@@H](CO)O1)NCC(F)(F)F | x | x | x | x | 2[16.7 µM] | -9
CC(=O)N(C)C[C@@H]1Oc2cc(C3=CCCCC3)ccc2S(=O)(=O)N([C@@H](C)CO)C[C@H]1C | x | x | x | x | 3[16.7 µM] | x
O=C(Nc1cccc(-c2cn3c(n2)SCC3)c1)c1ccc2c(c1)OCO2 | -3 | 60 | -5 | -60 | -3 | 9
CO[C@H]1CN(C)C(=O)c2cc(NC(=O)C3CC3)ccc2OC[C@@H](C)N(C(=O)c2ccccc2F)C[C@H]1C | x | x | x | x | x | 0
COc1ccc(NS(=O)(=O)c2cc(NC(=O)c3ccc(=O)[nH]c3)ccc2N2CCCC2)cc1 | -1 | 6 | -4 | -6 | 155* | 13
C[C@H]1CN([C@@H](C)CO)S(=O)(=O)c2ccc(-c3ccccc3)cc2O[C@@H]1CN(C)C | x | x | x | x | 0[16.7 µM] | 3
Cc1ccc2c(c1)N(CC(=O)NCCCN1CCN(C)CC1)C(=O)CO2 | 0 | 1 | 64* | -1 | 3 | -1
O=C(c1nc2ccc(Cl)cn2c1CN1CCC(CO)CC1)N1CCc2ccccc2C1 | 0 | -17 | 38* | 17 | 4 | -1
COc1ccc(S(=O)(=O)N[C@@H]2C=C[C@H](CC(=O)N3CCN(c4ccccc4)CC3)O[C@H]2CO)cc1 | x | x | x | x | x | -15
COc1cccc(C2C=C(c3cccs3)Nc3ncnn32)c1OC (stereo not drawn) | -2 | -33 | -1 | 33 | -7 | 28*
CCOC(=O)N1CCN(c2cc(NCCC(=O)O)c3c4c(onc24)-c2ccccc2C3=O)CC1 | 1 | 47 | -14 | -47 | -3 | 58*
CCNC(=O)C[C@H]1CC[C@@H]2[C@@H](COc3ccc(NC(=O)c4cc(C)on4)cc3C(=O)N2C)O1 | x | x | x | x | -2[16.7 µM] | -3
COc1ccc(Nc2nc(-c3cccc(OC)c3O)nc3ccccc23)cc1 | 0 | 83* | -5 | -83 | 22 | -1
Cc1cccc(NC2=Nc3ccccc3N3C2=Nc2c(c(C)nn2-c2ccccc2)C3c2ccc(O)c(O)c2)c1 (stereo not drawn) | 1 | 103* | -16 | -103 | 8 | -8
C[C@@H]1CN([C@H](C)CO)C(=O)c2cc(N(C)C)ccc2O[C@@H](C)CCCCO[C@H]1CN(C)S(=O)(=O)c1ccccc1 | x | x | x | x | 6[16.7 µM] | 24
COCc1nnc(NC(=O)c2ccc(S(=O)(=O)N(C)Cc3ccccc3)cc2)o1 | -2 | 7 | 0 | -7 | 1 | 49*
Cc1nc(N2CCCCC2)c2c(C)c(C(=O)Nc3ccccc3C(F)(F)F)sc2n1 | -3 | 39 | -4 | -39 | x | -10
CCN(CC)S(=O)(=O)c1cc(C(=O)N(C)CC(=O)Nc2ccc(Cl)cc2)ccc1Cl | -1 | -37 | -11 | 37 | 168* | -6
Oc1cccc2ccc(Nc3ccccn3)nc12 | -2 | 8 | -2 | -8 | 4 | 64*
O=C(Nc1cc(Cl)cc(Cl)c1)c1cccc(OC(F)F)c1 | -1 | 74* | x | -74 | 4 | -15
SMILES | CAL PDZ FP-1 | SR-BI DiI inh | CAL PDZ FP-2 | SR-BI uptake up | miR122 inh | ARNT TACC3 PPI
Cc1nnc(C)n1/N=C/c1c(O)ccc2ccccc12 | 1 | x | -5 | x | 3 | 9
Cc1nn(-c2ccccc2)c2c1C(c1ccc(O)c(O)c1)N1C(=N2)C(Nc2ccccc2)=Nc2ccccc21 (stereo not drawn) | 0 | 17 | -1 | -17 | -4 | 3
CN1CCN(c2ccc(Cl)cc2NC(=O)C2COc3ccccc3O2)CC1 (stereo not drawn) | -3 | 17 | 71* | -17 | 65 | 8
COc1ccc(C(=O)OC2C(OC)OCC(O)C2O)cc1 (stereo not drawn) | 19 | -12 | 44* | 12 | 4 | -2
CC(C)CCC(CCN1CCOCC1)c1ccc2c(c1)OCO2 (stereo not drawn) | 0 | -5 | -1 | 5 | -4 | -2
C(=C\c1ccc2ccccc2n1)/c1ccccc1 | -2 | 17 | -6 | -15 | 2 | 5
Cc1ccnc(NC(=O)c2cccc(OC(F)F)c2)n1 | -2 | x | 0 | x | x | -2
Cc1ccc(S(=O)(=O)Nc2ccc3c(c2)C(=O)N([C@@H](C)CO)C[C@H](C)[C@H](CN(C)S(=O)(=O)c2c(C)noc2C)O3)cc1 | x | x | x | x | -5[16.7 µM] | 6
COc1cc(S(=O)(=O)NC2CCCC2)c(OC)cc1C | 0 | 0 | x | 0 | u | -8
COc1ccc(-c2nnn(CC(=O)N(C3CCCC3)C(C)C(=O)NC3CCCC3)n2)cc1OC (stereo not drawn) | -6 | 52 | -5 | -52 | 8 | -2
COc1ccc(-c2nn(-c3ccccc3)cc2/C=N/NC(=O)c2ccc(Br)o2)cc1 | -1 | 82* | 0 | -82 | 7 | 2
CC(CN1CCN(C)CC1)OC(=O)c1cccc(Cl)c1 (stereo not drawn) | x | -11 | 157* | 11 | -13 | -9
COC(=O)c1cc(OC)c(OC)cc1NC(=O)c1ccccc1 | -1 | 59 | -1 | -59 | 1 | -2
CC(=O)N1CCN(c2ccc(NC(=O)c3cccc(Cl)c3Cl)cc2)CC1 | x | 48 | -6 | -48 | 8 | -2
COc1cccc2c1C(=N)c1c(O)c3c(c(O)c1C2=O)CC(O)(C(C)=O)CC3OC1CC(N)C(O)C(C)O1 (stereo not drawn) | 4 | 38 | -5 | -38 | 25 | 49*
N#CC(C#N)=c1ccc2c(c1)N1C3=C(CCCC3)CC3CCCCC31N=2 (stereo not drawn) | 0 | 53 | -1 | -53 | -6 | 38
COc1ccc(-c2ccc3c(c2)O[C@@H](CN(C)Cc2ccccc2C(=O)O)[C@@H](C)CN([C@@H](C)CO)S3(=O)=O)cc1 | x | x | x | x | -1[16.7 µM] | 0
COc1ccc(NC(=O)c2cccc(S(=O)(=O)N3CCCC3)c2)cc1OC | 0 | 69 | 77* | -69 | 3 | -20
Cc1ccc(C2(c3noc(CN(C)Cc4cnn(C)c4)n3)CCCC2)cc1 | 0 | -122 | -4 | 122* | 1 | x
